What all share (type): functional
The subject of assay [1] is Staphylococcus aureus. The experiment in a line: Antibacterial activity against methicillin resistant Staphylococcus aureus ATCC 700787 by microdilution method. The procedure, abridged: (§1)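 Broth microdilution MIC in cation-adjusted Mueller Hinton II broth. Compounds were made up at 2 mg/mL (starting solution) in DMF plus broth, with DMF ≤0.5% of media, then serially diluted in broth. Inoculum was a 0.5 McFarland suspension, 0.2 mL diluted into 40 mL broth and added to wells. Drug-free controls were included. MIC was the well with no turbidity versus controls; each strain was tested at least in triplicate.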
A general note: In broth dilution the organism is exposed to a series of concentrations in liquid medium.

Assay [2] has as its system Staphylococcus aureus. Put plainly: Antibacterial activity against methicillin resistant Staphylococcus aureus ATCC BAA-1680 by microdilution method. Put shortly:
as §1

Assay [3] deals with Staphylococcus aureus. Put plainly: Antibacterial activity against methicillin resistant Staphylococcus aureus ATCC BAA-39 by microdilution method. The procedure, abridged:
as §1

The subject of assay [4] is Staphylococcus aureus. The experiment in a line: Antibacterial activity against methicillin resistant Staphylococcus aureus ATCC 700698 by microdilution method. Put shortly:
as §1

Assay [5] concerns Staphylococcus aureus. The experiment in a line: Antibacterial activity against methicillin resistant Staphylococcus aureus ATCC 34404 by microdilution method. The procedure, abridged: as §1

For orientation: MIC means the lowest concentration that inhibits growth of the organism. Low readings indicate inhibition by little substance, high ones a need for much substance.

The structures appear in SMILES notation. In brackets after ≈: the same amount, converted by molar mass.

As for `O=C(O)CN1C(=O)/C(=C/c2ccc(Cl)c(Cl)c2)SC1=S`, the minimum inhibitory concentration (MIC) in assay [1], in assay [2], in assay [3], in assay [4] and in assay [5] was 125 µg/mL (≈ 359 µM) throughout.
For the compound `O=C(O)CN1C(=O)/C(=C/c2cccc(Oc3ccccc3)c2)SC1=S`, the MIC in assay [1], in assay [2], in assay [3], in assay [4] and in assay [5] was 31.2 µg/mL (≈ 84.1 µM) throughout.
For `CCCC(C(=O)O)N1C(=O)/C(=C/c2ccc(Cl)cc2Cl)SC1=S` (stereo not given), the minimum inhibitory concentration (MIC) in assay [1], in assay [2], in assay [3], in assay [4] and in assay [5] was 15.6 µg/mL (≈ 40 µM) throughout.
With `CC(C)CC(C(=O)O)N1C(=O)/C(=C/c2ccc(Cl)cc2Cl)SC1=S` (stereo not given), the MIC in assay [1], in assay [2], in assay [3], in assay [4] and in assay [5] was 15.6 µg/mL (≈ 38.6 µM) throughout.
`CC(C(=O)O)N1C(=O)/C(=C/c2ccc(Cl)cc2Cl)SC1=S` (stereo not given): the minimal inhibitory concentration (MIC) in assay [1], in assay [3] and in assay [4] was 125 µg/mL (≈ 345 µM) throughout.
With `O=C(O)C(Cc1ccccc1)N1C(=O)/C(=C/c2ccc(Cl)cc2Cl)SC1=S` (stereo not given), the MIC in assay [1], in assay [2], in assay [3], in assay [4] and in assay [5] was 15.6 µg/mL (≈ 35.6 µM) each time.
With `CC(C)C(C(=O)O)N1C(=O)/C(=C/c2ccc(Cl)cc2Cl)SC1=S` (stereo not given), the minimal inhibitory concentration (MIC) in assay [1], in assay [2], in assay [3], in assay [4] and in assay [5] was 15.6 µg/mL (≈ 40 µM) in each case.
As to `O=C(O)CN1C(=O)/C(=C/c2ccccc2[N+](=O)[O-])SC1=S`, the minimum inhibitory concentration (MIC) in assay [1], in assay [2], in assay [3], in assay [4] and in assay [5] was 62.5 µg/mL (≈ 193 µM) each time.
Regarding `O=C(O)CN1C(=O)/C(=C/c2ccc([N+](=O)[O-])cc2)SC1=S`, the MIC in assay [1], in assay [2], in assay [3], in assay [4] and in assay [5] was 250 µg/mL (≈ 771 µM) in each case.
Consider `CC(C)C(C(=O)O)N1C(=O)/C(=C/c2cccc3ccccc23)SC1=S` (stereo not given), for which the MIC in assay [1], in assay [2], in assay [3], in assay [4] and in assay [5] was 62.5 µg/mL (≈ 168 µM) throughout.
In the case of `CC(C)C(C(=O)O)N1C(=O)/C(=C/c2ccc(F)cc2)SC1=S` (stereo not given), the minimal inhibitory concentration (MIC) in assay [1], in assay [3] and in assay [4] was 62.5 µg/mL (≈ 184 µM) each time.
With `CC(C)C(C(=O)O)N1C(=O)/C(=C/c2ccccc2Cl)SC1=S` (stereo not given), the minimum inhibitory concentration (MIC) in assay [1], in assay [3] and in assay [4] was 62.5 µg/mL (≈ 176 µM) throughout.
As for `O=C(O)CN1C(=O)/C(=C/C=C/c2ccccc2)SC1=S`, the MIC in assay [1], in assay [2], in assay [3], in assay [4] and in assay [5] was 250 µg/mL (≈ 819 µM) throughout.
As for `CCSCC(C(=O)O)N1C(=O)/C(=C/c2ccc(Cl)cc2Cl)SC1=S` (stereo not given), the minimum inhibitory concentration (MIC) in assay [1], in assay [2], in assay [3], in assay [4] and in assay [5] was 31.2 µg/mL (≈ 74 µM) each time.
Regarding `COc1ccc(/C=C2\SC(=S)N(CC(=O)O)C2=O)cc1`, the minimum inhibitory concentration (MIC) in assay [1] came to 250 µg/mL (≈ 808 µM); in assay [2], 250 µg/mL (≈ 808 µM); in assay [3], 250 µg/mL (≈ 808 µM); in assay [4], 250 µg/mL (≈ 808 µM); in assay [5] it was 200 µg/mL (≈ 646 µM).
Take `O=C(O)CN1C(=O)/C(=C/c2ccnc3ccccc23)SC1=S`: the MIC is 250 µg/mL (≈ 757 µM) in assay [1]; 250 µg/mL (≈ 757 µM) in assay [2]; 500 µg/mL (≈ 1510 µM) in assay [3]; 500 µg/mL (≈ 1510 µM) in assay [4]; 200 µg/mL (≈ 605 µM) in assay [5].
For the compound `O=C(O)CN1C(=O)/C(=C/C2CCCCC2)SC1=S`, the minimal inhibitory concentration (MIC) in assay [1], in assay [2], in assay [3], in assay [4] and in assay [5] was 31.2 µg/mL (≈ 109 µM) in each case.
Consider `O=C(O)C(Cc1ccccc1)N1C(=O)/C(=C/c2ccccc2[N+](=O)[O-])SC1=S` (stereo not given), for which the MIC in assay [1] was determined as 125 µg/mL (≈ 302 µM); in assay [2], 62.5 µg/mL (≈ 151 µM); in assay [3], 62.5 µg/mL (≈ 151 µM); in assay [4] it was 62.5 µg/mL (≈ 151 µM); in assay [5] it was 125 µg/mL (≈ 302 µM).
On to `O=C(O)C(Cc1ccccc1)N1C(=O)/C(=C/c2cccc(Oc3ccccc3)c2)SC1=S` (stereo not given), for which the MIC in assay [1] worked out at 3.9 µg/mL (≈ 8.45 µM); in assay [2] it was 1.95 µg/mL (≈ 4.22 µM); in assay [3] it was 3.9 µg/mL (≈ 8.45 µM); in assay [4] it was 3.9 µg/mL (≈ 8.45 µM); in assay [5], 1.95 µg/mL (≈ 4.22 µM).
As for `O=C(O)c1cn(C2CC2)c2cc(N3CCNCC3)c(F)cc2c1=O` [CIPROFLOXACIN], the MIC in assay [1] was found to be 62.5 µg/mL (≈ 189 µM).
Regarding `CC1(C)S[C@@H]2[C@H](NC(=O)Cc3ccccc3)C(=O)N2[C@H]1C(=O)O` [PENICILLIN G], the MIC in assay [1] amounted to 31.2 µg/mL (≈ 93.5 µM); in assay [2], 62.5 µg/mL (≈ 187 µM); in assay [3], 31.2 µg/mL (≈ 93.5 µM); in assay [4], 15.6 µg/mL (≈ 46.7 µM); in assay [5] it was 31.2 µg/mL (≈ 93.5 µM).
Take `CN[C@H](CC(C)C)C(=O)N[C@H]1C(=O)N[C@@H](CC(N)=O)C(=O)N[C@H]2C(=O)N[C@H]3C(=O)N[C@H](C(=O)N[C@H](C(=O)O)c4cc(O)cc(O)c4-c4cc3ccc4O)[C@H](O)c3ccc(c(Cl)c3)Oc3cc2cc(c3O[C@@H]2O[C@H](CO)[C@@H](O)[C@H](O)[C@H]2O[C@H]2C[C@](C)(N)[C@H](O)[C@H](C)O2)Oc2ccc(cc2Cl)[C@H]1O` [VANCOMYCIN]: the minimal inhibitory concentration (MIC) in assay [1] is 1.95 µg/mL (≈ 1.35 µM); in assay [2], at most 0.97 µg/mL; in assay [3], at most 0.97 µg/mL; in assay [4] it was at most 0.97 µg/mL; in assay [5], at most 0.97 µg/mL.
